Data as given in ChEMBL document CHEMBL1152539, “Synthesis and evaluation of bioactive naphthoquinones from the Brazilian medicinal plant, Tabebuia avellanedae” (Bioorg Med Chem, 2009).

Legend:
[1] = Inhibition of 12-O-tetradecanoylphorbol-13-acetate-induced EBV-early antigen activation in human Raji cells after 48 hrs by immunofluorescence technique; assay type: cell-based, human gammaherpesvirus 4
How it was run: (§1)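 Raji cells were incubated for 48 h at 37 °C in medium with n-butyric acid (4 mM), TPA (32 pmol) and graded amounts of test compound. Smears were stained for EBV-EA by indirect immunofluorescence, and positive cells were counted among at least 500 cells. Assays were run in triplicate. Activity was expressed relative to the n-butyric acid plus TPA control, set as 100%.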

[2] = Cytotoxicity against human Raji cells assessed as cell viability at 500 molar ratio after 48 hrs by trypan blue staining; assay type: cell-based; settings: read-out: Activity
How it was run: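 Raji cells incubated 48 h at 37 °C in medium containing n-butyric acid (4 mM), TPA (32 pmol) and various amounts of test compound, as part of the EBV-EA activation inhibition assay. Viability of the treated cells was then assayed by trypan blue staining.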

Raji [3] = assay: Inhibition of 12-O-tetradecanoylphorbol-13-acetate-induced EBV-early antigen activation in human Raji cells assessed as EA induction at 100 molar ratio after 48 hrs by immunofluorescence technique relative to 12-O-tetradecanoylphorbol-13-acetate; assay type: cell-based; set-up: scale not given: the % may be the effect or the level left; settings: human gammaherpesvirus 4; how it was run: as §1
Raji [4] = assay: Inhibition of 12-O-tetradecanoylphorbol-13-acetate-induced EBV-early antigen activation in human Raji cells assessed as EA induction at 500 molar ratio after 48 hrs by immunofluorescence technique relative to 12-O-tetradecanoylphorbol-13-acetate; assay type: cell-based; set-up: scale not given: the % may be the effect or the level left; settings: human gammaherpesvirus 4; how it was run: as §1
Hepatocyte = assay: Antiproliferative activity against human hepatocytes after 72 hrs by trypan blue exclusion assay; assay type: cell-based
How it was run: (§2)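 Cells were kept in DMEM with 10% fetal serum and exposed to four concentrations of compound for 72 h at 37 °C in humidified 5% CO₂. They were then stained with 0.25% trypan blue for 20 min, and viable cells were counted by light microscopy. IC₅₀ was derived from separate experiments run in triplicate.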

[5] = Antiproliferative activity against human skin fibroblast after 72 hrs by trypan blue exclusion assay; assay type: cell-based; how it was run: as §2
Raji [6] = assay: Inhibition of 12-O-tetradecanoylphorbol-13-acetate-induced EBV-early antigen activation in human Raji cells assessed as EA induction at 1000 molar ratio after 48 hrs by immunofluorescence technique relative to 12-O-tetradecanoylphorbol-13-acetate; assay type: cell-based; settings: human gammaherpesvirus 4; how it was run: as §1
[7] = Anticancer activity against DMBA/TPA-induced skin cancer in mouse assessed as incidence of papilloma at 85 nmol administered before TPA challenge measured after 15 weeks; assay type: functional
How it was run: (§3)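 Mouse two-stage skin model: DMBA 390 nmol in 0.1 mL acetone applied topically by pipet. One week later, the same skin site was painted with test compound (85 nmol in acetone) or acetone alone, 60 min before TPA (1.7 nmol). Tumor response was scored as the average number of papillomas per mouse and the percentage of mice bearing papillomas.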

[8] = Anticancer activity against DMBA/TPA-induced skin cancer in mouse assessed as incidence of papilloma at 85 nmol administered before TPA challenge measured after 10 weeks; assay type: functional; how it was run: as §3
[9] = Anticancer activity against DMBA/TPA-induced skin cancer in mouse assessed as number of papillomas per mouse at 85 nmol administered before TPA challenge measured after 20 weeks; assay type: functional; how it was run: as §3
[10] = Cytotoxicity against human Raji cells assessed as cell viability at 1000 molar ratio after 48 hrs by trypan blue staining; assay type: cell-based; settings: read-out: Activity
How it was run: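 Raji cells were exposed for 48 h at 37 °C to n-butyric acid (4 mM), TPA (32 pmol) and test compound, as in the EBV-EA induction setup. Viability of the treated cells was then measured by trypan blue staining.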

[11] = Anticancer activity against DMBA/TPA-induced skin cancer in mouse assessed as incidence of papilloma at 85 nmol administered before TPA challenge measured after 20 weeks; assay type: functional; how it was run: as §3
Raji [12] = assay: Inhibition of 12-O-tetradecanoylphorbol-13-acetate-induced EBV-early antigen activation in human Raji cells assessed as EA induction at 10 molar ratio after 48 hrs by immunofluorescence technique relative to 12-O-tetradecanoylphorbol-13-acetate; assay type: cell-based; set-up: scale not given: the % may be the effect or the level left; settings: human gammaherpesvirus 4; how it was run: as §1
[13] = Antiproliferative activity against human SVCT-M12 cells after 72 hrs by trypan blue exclusion assay; assay type: cell-based; settings: SVCT-M12, 72 h; how it was run: as §2
[14] = Antiproliferative activity against human MPC5 cells after 72 hrs by trypan blue exclusion assay; assay type: cell-based; settings: MPC-5, 72 h; how it was run: as §2
[15] = Antiproliferative activity against human Hs888Lu cells after 72 hrs by trypan blue exclusion assay; assay type: cell-based; how it was run: as §2

| SMILES | IC50 [1] [mol ratio/32 pmol TPA] | viability at 48 h, 500 molar ratio [2] [%] | Activity (Raji [3]) [%] | Activity (Raji [4]) [%] | EC50 (Hepatocyte) [nM] | EC50 [5] [nM] | EA induction relative to TPA control (Raji [6]) [%] | Activity [7] [%] | Activity [8] [%] | Activity [9] | viability at 48 h, 1000 molar ratio [10] [%] | Activity [11] [%] | Activity (Raji [12]) [%] | EC50 [13] [nM] | EC50 [14] [nM] | EC50 [15] [nM] |
| --- | --- | --- | --- | --- | --- | --- | --- | --- | --- | --- | --- | --- | --- | --- | --- | --- |
| CC(O)c1cc2c(o1)C(=O)c1cccc(O)c1C2=O (racemic) | 34.9 | 70 | 20.7 | 6.2 | 89300 | 45400 | 0 | 47 | 7 | 3.9 | 60 | 67 | 52.9 |  |  |  |
| CO[C@@]12[C@H](COC(N)=O)C3=C(C(=O)C(C)=C(N)C3=O)N1C[C@@H]1N[C@@H]12 [MITOMYCIN] |  |  |  |  | 1460 | 930 |  |  |  |  |  |  |  | 960 | 2100 | 560 |
